Source: PubChem BioAssay (several laboratories)
Sampled rows, rich in hits. Any-hit rate of the full collection: about 2.8%.
EP2 mod: modulates human prostaglandin E2 receptor EP2 signaling; EP2-expressing cells, cAMP HTRF FRET, PGE2 co-stimulation; induction, % at 25 µM; P43116; 260,000 tested, 0.83% active; AID 940;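 active = compounds whose cAMP rise, as percent of the full-agonist control response, exceeds 60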;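 note: rat C6 glioma line stably carrying human EP2 under a CMV promoter; the protocol text gives 20 µM as final concentration; 100% = response of wells given 1 µM PGE2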
NPY2 pot ag: human NPY-Y2 potentiation or agonism, primary screen; cells expressing NPY-Y2, potentiator/agonist read-out; AID 1359; activation, % at 3.6 µM; P49146; 220,000 tested, 0.45% active; in the data active = activation above about 27%;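 note: cells stimulated with NPY near EC25 plus isoproterenol at EC100; 0% = vehicle plus submaximal agonist and 100% = vehicle plus saturating agonist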
NPY Y1 blocker: NPY-Y1 (human) receptor antagonism. 200,000 tested, 1% active. inhibition, % at 3.6 µM. P25929. HEK293-CNG Y1 cells, membrane potential fluorescence; NPY at EC95, then isoproterenol;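 active = inhibition above the campaign mean inhibition of all tested compounds plus 3 SD, cut at about 20% in these data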;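 note: 0% = DMSO wells given NPY plus isoproterenol and 100% = isoproterenol alone without NPY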
Target sequence (P25929 whole entry, looked up): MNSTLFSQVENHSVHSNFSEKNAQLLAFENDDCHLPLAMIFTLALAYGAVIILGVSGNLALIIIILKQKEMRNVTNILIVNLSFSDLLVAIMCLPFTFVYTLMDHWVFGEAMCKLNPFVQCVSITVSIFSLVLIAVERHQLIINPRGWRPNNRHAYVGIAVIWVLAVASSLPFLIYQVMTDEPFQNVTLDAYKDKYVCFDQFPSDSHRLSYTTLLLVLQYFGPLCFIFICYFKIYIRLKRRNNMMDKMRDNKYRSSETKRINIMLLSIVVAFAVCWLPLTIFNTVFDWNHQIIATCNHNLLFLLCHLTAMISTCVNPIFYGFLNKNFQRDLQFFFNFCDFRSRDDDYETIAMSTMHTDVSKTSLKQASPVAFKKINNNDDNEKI
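Material: HEK293 Y1/CNG channel cell line | Also added: NPY (25 nM), isoproterenol (1 µM), Ro 20-1724 (25 µM) | Compound: One concentration, 3.6 µM, in 0.4% DMSO | Schedule: 3 h dye uptake, 1 h room-temperature compound, 45 min post-isoproterenol | Signal: Membrane-potential fluorescent dye readout | Read-out: % inhibition of NPY effect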
NPY Y2 blocker: antagonists of human neuropeptide Y receptor Y2; P49146; NPY-Y2 expressing cells, antagonist mode; inhibition, % at 2.7 µM; 140,000 tested, 0.99% active; AID 793; in the data active = inhibition above about 17%;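 note: 0% = vehicle with agonist challenge and 100% = reference antagonist with challenge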
NPY-Y1 PAM-ag: human NPY-Y1 potentiation or agonism, primary screen; 220,000 tested, 0.37% active; activation, % at 3.6 µM; AID 1304; P25929; NPY-Y1 expressing cells, potentiator/agonist activation; in the data active = activation above about 33%, passing the limit was not always enough;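 note: cells stimulated with NPY at EC10 then isoproterenol at EC100; 0% = low agonist plus stimulus and 100% = saturating agonist plus stimulus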
EP2 antag: blocks the human prostaglandin E2 receptor EP2. 260,000 tested, 0.52% active. inhibition, % at 25 µM. C6 glioma cells expressing human EP2, cAMP TR-FRET; cells stimulated with saturating PGE2. P43116;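 active = percent inhibition above 40 after rounding to a whole number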;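 note: rat C6 glioma host cells with rolipram phosphodiesterase inhibitor present; the protocol text gives 20 µM as final concentration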
Active calls of the source: *; · = no result shown; ! = a repeat was not active.

SMILES | EP2 mod | NPY2 pot ag | NPY Y1 blocker | NPY Y2 blocker | NPY-Y1 PAM-ag | EP2 antag
COc1cc(/C=N/N2C(=O)c3ccccc3NC2(C)c2cccc([N+](=O)[O-])c2)cc(Br)c1O (configuration not stated) | 4 | 1 | 3 | 17* | -2 | 24
O=C(N/N=C/c1cccc(O)c1)c1cc(-c2ccc3c(c2)OCO3)n[nH]1 | -77 | -10 | 6 | 3 | 1 | 64*
Cc1ccc(NC(=O)c2cccc(C(=O)OC(C)C)n2)c(Br)c1 | 62* | 1 | 3 | · | -13 | 7
CCCOc1cccc(C2C(C(=O)c3ccc(C)o3)=C(O)C(=O)N2CCOC)c1 (configuration not stated) | 22 | · | · | · | · | 15
O=C(CC1CCCC1)NCCn1nc(-c2cccs2)ccc1=O | -26 | · | · | · | · | ·
COCCCNC(=O)c1c(NC(=O)c2ccccc2C)sc2c1CCCC2 | -23 | · | · | · | · | 45*
O=[N+]([O-])c1ccc(-c2nnc(-c3ccccc3)c(NCCCO)n2)cc1 | 13 | 5 | -1 | 0 | 13 | 6
COc1cc2[nH]c(=O)c(C(=O)NCCCN(C)C)c(O)c2cc1OC | 19 | · | · | · | · | 7
Cc1cc2ccccc2n2c(=O)n(CC(C)NC(=O)CCc3cc(Cl)no3)nc12 (configuration not stated) | 1 | · | · | · | · | 4
CCCC(=O)Nc1sc(C(=O)OCC)c(C)c1C#N | -3 | · | · | · | · | 7
CC(=O)c1ccc(NC(=O)Nc2ccc3c(c2)N(C)C(=O)CS3)cc1 | -26 | 18 | -3 | -6 | 26 | 79*
C#CCn1c(C)cc(C)c(S(=O)(=O)c2ccccc2)c1=O | 17 | 8 | -3 | · | 11 | 3
CCN(CC)CCCNC(=O)C1CCN(C(=O)c2cc3sccc3n2Cc2ccc(F)cc2)CC1 | -6 | 100* | -5 | 1 | 64* | 7
Cc1ccc(-c2ccc(/C=C3\C(=O)ON=C3c3ccccc3)o2)c([N+](=O)[O-])c1 | -12 | -25 | -7 | 7 | -18 | 23
Nc1c(C(=O)Nc2ccccc2)c2nc3ccccc3nc2n1-c1ccc(O)cc1 | -12 | 46* | · | · | 55* | 11
O=C(COC(=O)c1n[nH]c2ccccc12)NC(=O)NCc1ccco1 | -8 | -1 | 0 | 3 | 28 | 18
O=C(CN1c2ccccc2Sc2ccccc21)NNC(=O)Nc1ccc(Cl)cc1 | 16 | 57* | · | · | 61* | 9
S=c1nc(-c2ccccc2)n(Cc2ccco2)c2c1CCCC2 | 38 | 3 | 29* | 16 | -13 | 12
CCOC(=O)CSc1nc2c(C)c(C)ccc2cc1C | 88* | · | · | · | · | 12
CCc1nc(N2CCCC(C)C2)c2oc3ccccc3c2n1 (configuration not stated) | 61* | -23 | 38* | 29* | -25 | 7
Cc1nnc(SCC(=O)Nc2cccc(C(F)(F)F)c2)n1C | 19 | · | · | · | · | 29
Cc1ccc(C(=O)N(CC(=O)NC2CCCC2)c2ccccc2C)s1 | 7 | -9 | -1 | · | 12 | 14
Cc1ccc(S(=O)(=O)N2CC3CCCN3c3ccc(C(F)(F)F)cc32)cc1 (configuration not stated) | 19 | 28* | -7 | 0 | 18 | 5
c1ccc(-c2nc3nonc3c3nc4ccccc4n23)cc1 | -5 | 10 | -1 | 3 | 8 | 4
COc1cc(C2C(C#N)=C(N)Oc3cc(O)ccc32)cc(OC)c1OC (configuration not stated) | -3 | 8 | -1 | 2 | 6 | 5
SMILES | EP2 mod | NPY2 pot ag | NPY Y1 blocker | NPY Y2 blocker | NPY-Y1 PAM-ag | EP2 antag
CCn1c(N2CCC(C(=O)NC(C)CCc3ccco3)CC2)nc2ccccc21 (configuration not stated) | -6 | · | · | · | · | 5
Cc1ccc(C(=O)Cn2c3ccccc3n3nc(C)nc23)cc1 | -22 | · | · | · | · | 11
CC(Nc1nc(N2CCCCC2)nc2ccccc12)c1ccccc1 (configuration not stated) | -17 | -16 | 46* | 45* | -26 | 9
CCOc1cc(S(=O)(=O)NCCc2ccccc2C)c(OCC)cc1-n1cnnn1 | 40 | -11 | 0 | 3 | -18 | 3
CCOC(=O)c1c(C)c2c(n1C)CCC/C2=N\O | 27 | -16 | 39* | 32* | -45 | 10
NC(=O)CN1CCC2(CC1)NC(=O)c1ccccc1O2 | -14 | · | · | · | · | ·
C=CCc1ccccc1OCC(O)CN1CCN(Cc2ccc3c(c2)OCO3)CC1 (configuration not stated) | -25 | 87* | -16 | 7 | 92* | 1
CN1CCN(C2=C(NS(=O)(=O)c3cccs3)C(=O)c3ccccc3C2=O)CC1 | 6 | -27 | · | · | -2 | 12
CCCCN(CC)CCNC(=O)c1nn(-c2ccc(OC)cc2)c(=O)c2c1c1ccccc1n2C | -3 | -16 | 2 | · | -14 | 6
CCOC(=O)c1c(C)n(C)c2ccc(O)c(CN(CC)CC)c12 | 12 | 60* | -5 | 15 | 70* | 6
COC(=O)c1cc2c(ccn2-c2ccc(F)cc2)n1Cc1ccc(OC(C)=O)cc1 | -63 | 1 | -1 | 2 | -24 | 25
CCc1ccccc1N(C(C)=O)c1nc(CCl)cs1 | 42 | -8 | -2 | · | 0 | 8
COc1ccc(OC)c(-c2csc(NC(=O)C3COc4ccccc4O3)n2)c1 (configuration not stated) | 24 | -28 | 4 | · | -47 | 5
Cc1ccccc1N=C(NOCc1ccc(Cl)cc1Cl)c1nonc1N | 38 | -9 | 33* | 30* | -36 | ·
NS(=O)(=O)c1cc2c(cc1Cl)N[C@H](Cc1ccccc1)NS2(=O)=O | 15 | · | · | · | · | 53*
CCc1cc(C(=O)OC)c(NC(=O)CC2NCCNC2=O)s1 (configuration not stated) | 9 | -7 | -3 | 0 | -9 | 4
COc1ccccc1NC(=O)N(Cc1ccccc1)c1ccccn1 | 61* | -25 | 8 | 7 | -27 | -3
CCC(C)(C)n1nnnc1C(c1ccccc1OC)N1CCN(c2ccccc2OC)CC1 (configuration not stated) | 8 | · | · | · | · | 8
Cc1ccc2nc(NC(=O)COC(=O)c3ccco3)sc2c1 | -5 | 13 | -5 | 2 | -7 | 5
CCOC(=O)c1cc(-c2ccccc2)sc1NC(=O)CCN1C(=O)c2ccccc2C1=O | -7 | 2 | -1 | 2 | -2 | 7
COc1ccc(N(C(=O)c2ccco2)C(C(=O)NC2CCCCC2)c2ccccc2)cc1 (configuration not stated) | 62*! | -20 | 0 | 6 | -10 | 11
CN(Cc1cc(C(C)(C)C)cc(Br)c1O)Cc1cc(C(C)(C)C)cc(Br)c1O | 5 | · | · | · | · | 43*
COc1ccc(-c2cc(C(F)(F)F)nc(SCC(=O)N(C)C3CCCCC3)n2)cc1OC | -18 | · | · | · | · | 6
C#CC(=O)N(c1cccc(OC)c1)C(C(=O)NC1CCCC1)c1cccs1 (configuration not stated) | -60 | 47* | -4 | 0 | 55* | 12
NNC(=O)[C@@H]1C[C@@H]1c1ccccc1 | -12 | 2 | 1 | 3 | -21 | 7
COc1ccc2[nH]c3c(N4CCN(Cc5ccc6c(c5)OCO6)CC4)ncnc3c2c1 | -80 | 8 | 4 | 2 | -5 | 60*
Cc1cc(OCc2nc(N)nc(N)c2-c2ccc(Cl)c(Cl)c2)ccc1[N+](=O)[O-] | -35 | · | · | · | · | 68*
CC(=O)Nc1ccc2c(c1)/C(=C/c1ccc([N+](C)(C)C)cc1)c1ccccc1-2 | -24 | · | · | · | · | 48*
